According to ChEMBL document CHEMBL4513216, “Probing the Open Global Health Chemical Diversity Library for Multistage-Active Starting Points for Next-Generation Antimalarials” (ACS Infect Dis, 2020):

Assay: Toxicity liver stage against HepG2, at 10uM
Assay type: cell-based
Parameters: test concentration 10 uM, cell line HepG2-A16-CD81EGFP
Conditions: human, HepG2-A16-CD81EGFP cells; read-out: INHIBITION
Method in brief: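 Uninfected HepG2-A16-CD81EGFP cells, 3 × 10^3 per well, 1536-well, plated on prespotted compound at 10 μM final, parasite-free screening media added to match infected plates; puromycin 10 μM positive, DMSO 0.5% negative; run in parallel with 48 h PbLuc assay at 37 °C, 5% CO2; viability by CellTiter-Glo luminescence, normalized to controls.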

SMILES | cytotoxicity at 10 µM [%]
CCN(CC)[C@H]1C[C@@H](Cc2cc(CO)on2)C1(C)C | 9.12
COCCN1CCN(C(=O)C[C@@H]2C[C@@H](C(C)C)[C@H](CC#N)C=C2C)CC1 | 0.788
O=C1CC(c2ccncc2)c2c(c(C(=O)O)cn2-c2ccccc2)N1 (stereo unspecified) | -3.7
O=C(NC1CCCCC1)c1ccc(Oc2ccc3nncn3n2)cc1 | 2.17
O=C(Nc1cccnc1-n1cc(Br)cn1)C1CCCC1 | -33.1
COc1cccc2sc(N3CCN(C(=O)c4cc(C)on4)CC3)nc12 | 6.21
Cc1nnc(C2CCN(C(=O)c3ccsc3)CC2)s1 | 10.5
O=C(N[C@]12CC1CN(C(=O)c1ccco1)C2)c1ccoc1 (stereo partly specified) | -1.48
CN(C)CCN1C(=O)CO[C@@H]2CN(c3ncc(F)cn3)C[C@H]21 | 0.81
Cc1ccsc1C(=O)NCC1COCc2c(C)nnn2C1 (stereo unspecified) | -3.51
CN1CCN(Cc2cn3c(n2)CN(C(=O)c2ccco2)CC3)CC1 | -4
O=C(c1cccs1)N1CC[C@H](O)[C@@H]1Cc1ccccc1 | -5.99
Cc1cc(C(=O)N2C[C@@H]3COC[C@]3(c3nnc(C4CC4)o3)C2)on1 | -10
O=C(NCCc1cc2nc(-c3ccncc3)ccn2n1)C1CCOCC1 | 4.59
COCC(=O)N1CCCCC1c1nc(N(C)C)ncc1-c1cc(C)no1 (stereo unspecified) | 5.93
c1cc(CN2CCCC(c3ccnc4nccn34)C2)ccn1 (stereo unspecified) | -3.29
COCCC(=O)N1C[C@@H](c2ccc(F)c(F)c2)[C@@]2(CCCC(=O)N2)C1 | -9.06
CCc1onc(C)c1C(=O)N1CCC(c2cc3ncccc3cn2)CC1 | 1.68
CNC(=O)c1cn[nH]c1C1(C)CCCN(Cc2ccccn2)C1 (stereo unspecified) | -10.5
Cc1nc(Nc2nncs2)cc(C2CCCN2C)n1 (stereo unspecified) | -22.6
Cc1cc(N)nc(C2(C)CCCN2C(=O)c2cnccn2)n1 (stereo unspecified) | -27.1
O=C(c1cscn1)N1CCC(O)(Cn2ccc3ccncc32)CC1 | -18.2
O=C(C1CCOCC1)N1CCC(O)(Cn2ccc3ccncc32)CC1 | -19.8

SMILES | cytotoxicity at 10 µM [%]
COCCNC(=O)c1ccccc1-n1cc(CN)cn1 | -23.6
Cc1nc(C2CCN(C(=O)c3cscn3)CC2)c2sccn12 | -5.16
NCc1cn(-c2ccccc2C(=O)NCc2ccccc2Cl)cn1 | -9.94
COCc1cc(O)nc(C2CCCN(Cc3cccc(Cl)c3Cl)C2)n1 (stereo unspecified) | -7.47
Cc1cc(N(C)C)nc(NC2CCc3nc(C)nn3C2)n1 (stereo unspecified) | 5.56
CC(C)n1nnnc1-c1ccc(NC(=O)N(C)CCN(C)C)cc1F | -2.71
O=C(NCC(=O)N1CCCCC1)c1sccc1C1CC1 | -136
Cc1cc(CN(C)C(=O)C(c2ccccc2)N2CCSCC2)no1 (stereo unspecified) | -1.49
COc1ccc2c(c1)CCCC2CC(=O)NCC(C)(C)C(=O)O (stereo unspecified) | -1.2
Cc1cc(CNC(=O)NCCC(=O)N2CCCc3ccccc32)no1 | -4.09
COc1cc2c(nn1)CCN(Cc1noc(CC(C)C)n1)C2 | -1.02
COCCOc1ncccc1C(=O)N(C)c1ccc(OC)c(OC)c1 | -46.7
CC(NC(=O)CNc1cc2c(cc1Cl)NC(=O)CO2)c1ccco1 (stereo unspecified) | -0.0162
N#Cc1cn(CCN2CCc3ccccc3C2)c(=O)[nH]c1=O | 4.47
CNC(=O)C(NC(C)=O)c1ccc(F)c(F)c1 (stereo unspecified) | -6.1
CN(C)CCn1c(=O)oc2ccc(NC(=O)N3CCCCCC3)cc21 | -3.59
COCCN1CCC(NC(=O)Cn2cc(C)c3ccccc32)CC1 | -0.869
Cc1nn(C)c(Oc2ccccc2)c1CNC1CCOc2ccccc21 (stereo unspecified) | 4.88
COCCCNC(=O)Nc1cccc2c1CCN(S(C)(=O)=O)C2 | 2.87
Cc1cc(C)c(CNC(=O)NCC2COc3ccccc3C2)c(=O)[nH]1 (stereo unspecified) | 8.51
CC(C)c1noc(CN2CCOCC2C)n1 (stereo unspecified) | 3.95
COc1cccc(CNc2cccnc2-n2cccn2)c1OC | 1
COc1cccc(COc2nc(C(C)C)no2)c1 | -42.4

SMILES | cytotoxicity at 10 µM [%]
COc1ccccc1CN(Cc1nc(C)no1)C1CC1 | 2.77
Cc1noc(C)c1CN1CCCC1c1nnc2ccccn12 (stereo unspecified) | -1.73
CCNC(=O)N1CCc2ccc(NC(=O)C(C)c3ccsc3)cc21 (stereo unspecified) | -3.41
Cc1ccccc1C1(CNc2nnc(C)c(C)c2C#N)CCOCC1 | -2.1
O=C(c1ccncn1)N1C[C@@H]2CN(Cc3cccnc3)CCO[C@@H]2C1 | 7.61
Cc1cccc(N2CCC3(CCCN(C(=O)Cc4cccnc4)C3)C2)n1 (stereo unspecified) | 0.824
CCn1c(CC2CCN(C(=O)c3cc(C(C)C)nn3C)CC2)n[nH]c1=O | -58.5
CCCC(=O)Nc1ccc(CC(=O)N(C)CCc2cn[nH]c2)cc1 | 4.84
COCCCC1CCN([C@@H]2c3ccccc3C3(CCNCC3)[C@H]2O)CC1 | -4.67
Cn1ccnc1-c1cn(CCCc2csc(N)n2)nn1 | 0.963
COCCC1(CO)CCCN(Cc2cc(C(F)(F)F)ccc2F)C1 (stereo unspecified) | -141
CCN(CC)CCn1cnc(-c2ccccc2)c1-c1cnn(CC)c1 | 3.37
CCCc1cnc(C)nc1N1CCC(Cn2cc(C(C)O)nn2)CC1 (stereo unspecified) | 1.92
CCOCCC(=O)N1CCCCC1CCn1cccn1 (stereo unspecified) | -0.168
CCOCC1CCN(C(=O)C(c2cccc(F)c2)N(C)C)CC1 (stereo unspecified) | -4.57
N#Cc1cccc(N2CCC(CO)(CCOc3ccccc3)CC2)n1 | -42.8
O=C(N[C@@H]1CCN(c2ncc(Cl)cc2Cl)C[C@H]1O)c1cnccn1 | -8.92
CCOC(=O)CC1CCCCN1C(=O)c1cc(C)on1 (stereo unspecified) | 5.53
COCCCN1CC2(CCCN(CCn3cc(Cl)cn3)C2)CCC1=O (stereo unspecified) | 5.97
CNc1nc2c(c(C(=O)N3CCCC3)n1)CN(Cc1ccco1)CC2 | -113
COC(=O)c1cccc(C(=O)N2CCCCC2CCn2ccnc2C)c1 (stereo unspecified) | 14.5
CN(Cc1ccsc1)C(=O)CN1CCCC(Cn2cncn2)C1 (stereo unspecified) | -11.3
Cc1csc(C2CCCCN2C(=O)c2cc(C)n(C)n2)n1 (stereo unspecified) | -17.9

SMILES | cytotoxicity at 10 µM [%]
CCN(CC)CC1CCN(C(=O)CCn2cccn2)CC1 | -13.3
Cc1ccc(-c2cc(CNC(=O)N3CCC(N(C)C)CC3)on2)cc1 | -10.8
CC(C)CCN(C(=O)c1nc(S(C)(=O)=O)n2ccccc12)C1CC1 | -2.63
Cc1ncc(Cl)c(C(=O)N2CCCC(n3nc(C)nc3C)C2)n1 (stereo unspecified) | -0.426
Cc1cc(NC(=O)CNC2CCc3ncnn3C2)no1 (stereo unspecified) | -6.73
Nc1cc2c(nn1)CCN(C(=O)C1CCc3ccccc31)C2 (stereo unspecified) | -6.58
Cc1cnn(CCNCC(O)COc2ccc3ccccc3c2)c1 (stereo unspecified) | -6.31
Cc1cnn(CCC(=O)N2CCCN(c3nc(C)cs3)CC2)c1 | -4.05
COc1ccc(OC)c(C(O)CNC(=O)Nc2cccnc2OC)c1 (stereo unspecified) | -22.4
CCc1nc(CN(C(C)=O)C2CCN(CC3CCOCC3)C2)no1 (stereo unspecified) | -3.84
Cc1nc(C)n(CC2CCCN2CCOc2ccccc2C#N)n1 (stereo unspecified) | -4.17
Cn1cc(CC(=O)N2CCCC(n3cncn3)C2)cn1 (stereo unspecified) | -3.54
O=C(NCc1ccccc1-n1cccn1)N1CCC(N2CCCC2)C1 (stereo unspecified) | -0.554
Cc1nn(-c2ccccc2)nc1C(=O)N1CCCC(n2cccn2)C1 (stereo unspecified) | -9.53
CC(Cn1ccnc1)NC(=O)NCc1cccnc1OC1CCCC1 (stereo unspecified) | -13.3
CCc1nc(C2CCCN2C(=O)c2cc(Cl)c[nH]2)no1 (stereo unspecified) | -12.2
O=C(Nc1ccccc1)N1CCN(Cc2noc(C3CC3)n2)CC1 | 2.82
N#Cc1cnn(-c2ccc(C(=O)N(C3CCCCC3)C3CC3)cc2)c1N | -2.54
COc1ccc(Cl)cc1CC(=O)N1CCN(CC(C)O)CC1 (stereo unspecified) | -17.1
O=C(COCc1ccccc1Cl)N1CCCC(n2ccnc2)C1 (stereo unspecified) | -25.1
O=C(c1sccc1C1CC1)N1CCN(Cc2cscn2)CC1 | 1.97
Cc1nc(CN(C)C2CCN(Cc3cccc(F)c3)C2)no1 (stereo unspecified) | -15
Cc1nnc(NC(=O)CN2CCOC(Cn3cccn3)C2)s1 (stereo unspecified) | -7.44

SMILES | cytotoxicity at 10 µM [%]
Cc1nc2ccccc2nc1CN1CCCCC1Cn1cccn1 (stereo unspecified) | 3.94
CC(C)S(=O)(=O)C(C)C(=O)NCc1cccc(N2CCCCC2=O)c1 (stereo unspecified) | -7.91
Cc1cc(NC(=O)CN2CCN(c3nccs3)C(C)C2)n(C)n1 (stereo unspecified) | -4.2
C[C@H]1CN2C[C@H](O)CC2CN1Cc1ccc2nccnc2c1 (stereo partly specified) | -1.23
Cc1cc(Nc2ccccn2)nc(C2CCCN(CCO)C2)n1 (stereo unspecified) | 1.26
c1cncc(-c2nccc(CN3CCC(N4CCCCC4)CC3)n2)c1 | -26
Cn1cc(N2C(=O)CC[C@@H]3[C@H]2CCN3CCc2ccccc2)cn1 | 15.6
O=C(N1CCCO1)[C@@]12CCO[C@@H]1CCN(Cc1cccnc1)C2 | -4.26
c1cncc(CN2CCC3(COCCN(C4CCOCC4)C3)C2)c1 (stereo unspecified) | 1.46
COCCn1cc2c(n1)C(CNCc1cccc(OC)c1)OCC2 (stereo unspecified) | -4.52
CCN1CCN(C)C2(CCN(Cc3ccsc3)CC2)C1=O | 0.317
CCOC1COC2(CCN(Cc3ccc(C)cc3)CC2)C1 (stereo unspecified) | -8.28
COc1cc(CNCCn2ccnc2)cc2c1OCO2 | 5.17
COc1ccc(CN2CCO[C@H]3CN(C4CCC4)CC[C@H]3C2=O)cc1 | -148
Cc1ccc(C(=O)N2CCn3cc(CN4CCCCC4)nc3C2)o1 | 4.75
Cc1noc([C@@]23CCO[C@@H]2CCN(CC2CCOCC2)C3)n1 | -2.1
O=C1C[C@@H]2CC[C@H](CN1)N2C(=O)CCc1ccc2c(c1)OCO2 | -5
Cc1cnc(N2C[C@@H]3C[C@H](C(=O)N(C)C)[C@H](C2)O3)nc1 | -2.47
COc1ccc(CN2C[C@@H]3C(CC(=O)N4CCCC4)[C@@H]3C2)cc1 (stereo partly specified) | -13.8
